Source: ChEMBL document CHEMBL4732058, “Development of pyrene-based fluorescent ether lipid as inhibitor of SK3 ion channels” (Eur J Med Chem, 2021)
The source made the active and inactive calls. The rule behind the calls is not given here.

What was measured:
MDA-MB-435 [1] = assay: Inhibition of cell migration in human MDA-MB-435 cells expressing SK3 channel at 0.3 uM measured after 24 hrs; format: functional
Procedure, shortened: (§1)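 Transwell migration through […] pore inserts in 24-well plates, using MDA-MB-435s expressing endogenous SK3 (SK3+) or not (SK3-); DMSO stock 10 mM. Results relative to control, mean ± S.E.M.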

[2] = molecular target: Small conductance calcium-activated potassium channel protein 3 (Homo sapiens) (UniProt Q9UGI6); assay: Inhibition of SK3 (unknown origin) assessed as reduction in SK3 expression in presence of proteinase K
Procedure, shortened: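 Cell-surface expression by proteinase K cleavage: cells incubated with or without […] proteinase K at 37 °C for 30 min, quenched with ice-cold PBS with 6 mM PMSF and 25 mM EDTA; western blot, full-length SK3 75 kDa, surface-cleaved band 55 kDa.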

[3] = molecular target: Small conductance calcium-activated potassium channel protein 3 (Rattus norvegicus) (UniProt P70605); assay: Inhibition of recombinant rat SK3 expressed in HEK293 cells assessed as reduction in channel current at 10 uM and holding potential at 0 mV by whole cell patch clamp method relative to control; format: cell-based
[4] = Fluorescence property of compound in preformed egg-PC based liposomes assessed as liposomal integration at 0.2 uM by fluorescence spectra analysis; format: physicochemical; conditions: artificial membrane
Procedure, shortened: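 Post-insertion: compound from methanol stock (50 mM) added to preformed, sonicated egg-PC liposomes; final compound 0.2 at lipid 8 or 40 (lipid/compound ratios 40 or 200).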

MDA-MB-435 [5] = assay: Cytotoxicity against human MDA-MB-435 cells at 1 uM incubated for 48 hrs by MTT assay; format: cell-based; conditions: mda-mb-435, 48 h
[6] = molecular target: Small conductance calcium-activated potassium channel protein 3 (Rattus norvegicus) (UniProt P70605); assay: Inhibition of recombinant rat SK3 expressed in HEK293T cells assessed as reduction in channel current at 10 uM and holding potential at 0 mV by whole cell patch clamp method relative to control; format: cell-based
[7] = Fluorescence property of compound in egg-PC based liposomes assessed as liposomal integration at 0.2 uM added before liposome formation by fluorescence spectra analysis; format: physicochemical; conditions: artificial membrane
Procedure, shortened: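 Pre-insertion: methanol stock (50 mM) added to egg-PC lipids before solvent evaporation, then liposomes formed; final compound 0.2 at lipid 8 or 40 (lipid/compound ratios 40 or 200).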

[8] = Drug uptake in human MDA-MB-231 cells at 1 uM after 2 hrs by fluorescence imaging analysis; format: ADME, cell-based; conditions: mda-mb-231, 2 h
Procedure, shortened: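 Breast cancer cells seeded at 100.000 per 35 mm dish in serum-supplemented DMEM, treated 24 h after seeding; medium swapped to serum-free DMEM before adding compound. Wide-field microscope, 20× oil objective, excitation 340 nm, excimer emission imaged 468–552 nm; same field imaged every 15 min from 60 to 165 min after addition.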

MDA-MB-435 [9] = assay: Inhibition of cell migration in human MDA-MB-435 cells at 1 uM measured after 24 hrs; format: functional, cell-based; procedure, shortened: as §1
MDA-MB-435 [10] = assay: Inhibition of cell migration in human MDA-MB-435 cells expressing SK3 channel at 1 uM measured after 24 hrs; format: functional; procedure, shortened: as §1
[11] = Drug uptake in plasma membrane of human MDA-MB-231 cells at 1 uM measured after 45 mins by fluorescence imaging analysis; format: ADME, cell membranes, Cell membrane; conditions: mda-mb-231, 0.75 h

Chain of Small conductance calcium-activated potassium channel protein 3 (Rattus norvegicus) (P70605 whole entry): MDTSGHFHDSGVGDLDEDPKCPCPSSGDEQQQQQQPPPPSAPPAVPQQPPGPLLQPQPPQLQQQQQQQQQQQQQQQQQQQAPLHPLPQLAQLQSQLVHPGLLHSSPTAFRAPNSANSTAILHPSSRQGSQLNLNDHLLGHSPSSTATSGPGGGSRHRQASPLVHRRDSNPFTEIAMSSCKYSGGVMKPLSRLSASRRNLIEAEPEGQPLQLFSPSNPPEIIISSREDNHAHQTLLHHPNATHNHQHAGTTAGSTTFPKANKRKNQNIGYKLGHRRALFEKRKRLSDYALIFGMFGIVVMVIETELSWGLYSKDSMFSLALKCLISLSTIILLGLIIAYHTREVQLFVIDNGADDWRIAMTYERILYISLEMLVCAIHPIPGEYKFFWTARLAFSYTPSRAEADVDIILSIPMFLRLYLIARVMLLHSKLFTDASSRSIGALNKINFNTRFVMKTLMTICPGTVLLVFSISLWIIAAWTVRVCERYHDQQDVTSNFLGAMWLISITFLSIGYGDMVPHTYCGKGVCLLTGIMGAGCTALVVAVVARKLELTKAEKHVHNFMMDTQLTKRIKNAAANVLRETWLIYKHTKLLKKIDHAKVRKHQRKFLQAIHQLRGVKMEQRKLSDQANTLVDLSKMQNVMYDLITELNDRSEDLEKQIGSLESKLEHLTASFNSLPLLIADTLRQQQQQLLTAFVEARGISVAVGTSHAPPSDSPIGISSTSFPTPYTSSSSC
Chain of Small conductance calcium-activated potassium channel protein 3 (Homo sapiens) (Q9UGI6 whole entry): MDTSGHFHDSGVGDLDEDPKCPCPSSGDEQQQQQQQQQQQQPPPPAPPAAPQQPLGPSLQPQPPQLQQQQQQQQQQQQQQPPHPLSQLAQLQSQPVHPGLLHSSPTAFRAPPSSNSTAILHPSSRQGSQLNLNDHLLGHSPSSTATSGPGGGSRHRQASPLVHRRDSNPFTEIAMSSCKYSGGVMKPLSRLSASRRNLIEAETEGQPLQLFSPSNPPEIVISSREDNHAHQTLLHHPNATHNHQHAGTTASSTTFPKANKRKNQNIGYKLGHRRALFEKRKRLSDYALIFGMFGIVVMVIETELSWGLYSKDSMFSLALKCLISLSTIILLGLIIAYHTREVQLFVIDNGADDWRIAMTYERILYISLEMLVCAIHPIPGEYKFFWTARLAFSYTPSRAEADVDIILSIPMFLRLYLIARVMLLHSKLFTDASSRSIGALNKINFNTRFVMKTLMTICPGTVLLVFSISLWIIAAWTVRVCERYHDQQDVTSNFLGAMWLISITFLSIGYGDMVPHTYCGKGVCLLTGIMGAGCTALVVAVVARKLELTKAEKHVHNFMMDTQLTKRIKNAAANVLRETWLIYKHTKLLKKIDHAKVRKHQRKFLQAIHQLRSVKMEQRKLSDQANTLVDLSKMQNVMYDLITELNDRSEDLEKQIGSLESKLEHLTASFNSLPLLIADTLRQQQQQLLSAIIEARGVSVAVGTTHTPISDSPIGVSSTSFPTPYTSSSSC

inhibition [2] | inhibition [3] [%] | Activity [4] | inhibition [6] | Activity [7] | Drug uptake [8] | Drug uptake [11] | Compound | inhibition at 0.3 µM (MDA-MB-435 [1]) [%] | Activity (MDA-MB-435 [5]) | inhibition (MDA-MB-435 [1]) | inhibition (MDA-MB-435 [9]) | inhibition at 1 µM (MDA-MB-435 [10]) [%]
inactive | 73 | – | – | – | – | – | CCCCCCCCCCCCCCCCOCC(CO[C@@H]1O[C@H](CO)[C@@H](O[C@@H]2O[C@H](CO)[C@H](O)[C@H](O)[C@H]2O)[C@H](O)[C@H]1O)OC (stereo not given in full) | 50 | – | – | – | –
– | – | Not Active | inactive | Not Active | – | – | COC(COCCCCc1ccc2ccc3cccc4ccc1c2c34)CO[C@@H]1O[C@H](CO)[C@@H](O[C@@H]2O[C@H](CO)[C@H](O)[C@H](O)[C@H]2O)[C@H](O)[C@H]1O (mixture of isomers) | – | Non-Toxic | – | – | –
– | – | Active | inactive | Active | – | – | COC(COCCCCCCCCCCCCCCCCc1ccc2ccc3cccc4ccc1c2c34)CO[C@@H]1O[C@H](CO)[C@@H](O[C@@H]2O[C@H](CO)[C@H](O)[C@H](O)[C@H]2O)[C@H](O)[C@H]1O (mixture of isomers) | – | Non-Toxic | – | – | –
inactive | – | Active | – | Active | Active | Active | COC(COCCCCCCCCCCCc1ccc2ccc3cccc4ccc1c2c34)CO[C@@H]1O[C@H](CO)[C@@H](O[C@@H]2O[C@H](CO)[C@H](O)[C@H](O)[C@H]2O)[C@H](O)[C@H]1O (mixture of isomers) | – | Non-Toxic | inactive | inactive | -32.5
